The text below walks through data of ChEMBL document CHEMBL1817665, “Synthesis and identification of β-aryloxyquinolines and their pyrano[3,2-c]chromene derivatives as a new class of antimicrobial and antituberculosis agents” (2011).

Usually MIC99 stands for the lowest concentration that inhibits either 99% of growth or 99% of the strains tested, depending on the study. A lower MIC99 goes with greater potency. As usually defined, the inhibition is the drop in the measured response relative to a control, in per cent. Read a low inhibition as little suppression. By MIC is commonly meant the least concentration at which growth counts as inhibited.

One assay deals with Bacillus subtilis. The assay can be described thus: Antibacterial activity against 10^8 CFU/mL Bacillus subtilis MTCC 441 by NCCLS M100-S12(M7) broth microdilution method. The format is functional. An outline of the steps:
(§1)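 Broth microdilution in Mueller Hinton broth. Inoculum was adjusted by turbidity to 10^8 CFU/mL. Compounds came from 2000 µg/mL DMSO stocks. Primary screen used 500, 250 and 200 µg/mL; actives were retested at 100, 62.5, 50 and 25 µg/mL. Tubes were incubated overnight at 37 °C. […] A known-sensitivity organism was run in parallel.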

The test system of the next assay is Clostridium tetani. The assay can be described thus: Antibacterial activity against 10^8 CFU/mL Clostridium tetani MTCC 449 by NCCLS M100-S12(M7) broth microdilution method. Type of assay: functional. The method in brief:
as §1
A general note: In broth dilution the organism is exposed to a series of concentrations in liquid medium.

A further assay relates to Streptococcus pneumoniae. Put plainly: Antibacterial activity against 10^8 CFU/mL Streptococcus pneumoniae MTCC 1936 by NCCLS M100-S12(M7) broth microdilution method. Type of assay: functional. The method in brief: as §1
The next assay deals with Escherichia coli. The assay can be described thus: Antibacterial activity against 10^8 CFU/mL Escherichia coli MTCC 443 by NCCLS M100-S12(M7) broth microdilution method. Type of assay: functional. An outline of the steps: as §1
Another assay relates to Salmonella typhi. Put plainly: Antibacterial activity against 10^8 CFU/mL Salmonella typhi MTCC 98 by NCCLS M100-S12(M7) broth microdilution method. Type of assay: functional, Salmonella enterica subsp. enterica serovar Typhi. To be noted: Salmonella enterica. The method in brief:
as §1

The next assay deals with Vibrio cholerae. Put plainly: Antibacterial activity against 10^8 CFU/mL Vibrio cholerae MTCC 3906 by NCCLS M100-S12(M7) broth microdilution method. Type of assay: functional. An outline of the steps: as §1
A further assay concerns Aspergillus fumigatus. The assay can be described thus: […] activity against 10^8 CFU/mL Aspergillus fumigatus MTCC 3008 by NCCLS M100-S12(M7) broth microdilution method. Type of assay: functional.
The next assay deals with Candida albicans. The assay can be described thus: […] activity against 10^8 CFU/mL Candida albicans MTCC 227 by NCCLS M100-S12(M7) broth microdilution method. Type of assay: functional.
The subject of assay [1] is Mycobacterium tuberculosis. Put plainly: Antituberculosis activity against Mycobacterium tuberculosis H37Rv at 250 ug/mL after 24 hrs by Lowenstein-Jensen method. Type of assay: functional.
The test system of assay [2] is Mycobacterium tuberculosis. Put plainly: Antituberculosis activity against Mycobacterium tuberculosis H37Rv after 24 hrs by Lowenstein-Jensen method. The format is functional.

≈ marks a conversion by molar mass, not a printed value. Bounds are passed on as bounds.

Regarding `Cc1ccc(Oc2nc3ccccc3cc2C=O)cc1`, the MIC99 in the assay with Bacillus subtilis worked out at 500 µg/mL (≈ 1900 µM); with Clostridium tetani it was 250 µg/mL (≈ 950 µM); in the assay with Streptococcus pneumoniae it was 250 µg/mL (≈ 950 µM); against Escherichia coli, 100 µg/mL (≈ 380 µM); in the assay on Salmonella typhi, 100 µg/mL (≈ 380 µM); against Vibrio cholerae, 250 µg/mL (≈ 950 µM). Further, the MIC99 against Aspergillus fumigatus and with Candida albicans was 500 µg/mL (≈ 1900 µM) each time. The compound also yielded an inhibition at 250 µg/mL in [1] of 74%.

Turning to NYSTATIN, the MIC99 in the assay on Aspergillus fumigatus and in the assay with Candida albicans was 100 µg/mL throughout.

For the compound `COc1ccc2nc(Oc3ccc(C)cc3)c(C=O)cc2c1`, the MIC99 against Bacillus subtilis stood at 250 µg/mL (≈ 852 µM); in the assay on Clostridium tetani it was 500 µg/mL (≈ 1700 µM); against Streptococcus pneumoniae, 500 µg/mL (≈ 1700 µM); in the assay on Escherichia coli, 250 µg/mL (≈ 852 µM); against Salmonella typhi, 250 µg/mL (≈ 852 µM); in the assay with Vibrio cholerae, 500 µg/mL (≈ 1700 µM). The MIC99 against Aspergillus fumigatus was determined as 1000 µg/mL (≈ 3410 µM); against Candida albicans it was 250 µg/mL (≈ 852 µM). In [1], this compound had an inhibition at 250 µg/mL of 23%.

`COC1=CC(=O)C[C@@H](C)[C@]12Oc1c(Cl)c(OC)cc(OC)c1C2=O` [GRISEOFULVIN]: the figures for the MIC99 in the assay with Aspergillus fumigatus and against Candida albicans were 100 µg/mL (≈ 283 µM) and 500 µg/mL (≈ 1420 µM), respectively.

The compound `NNC(=O)c1ccncc1` [ISONIAZID] returned an MIC in assay [2] of 0.2 µg/mL (≈ 1.46 µM).

Consider `COc1ccc2nc(Oc3ccccc3)c(C=O)cc2c1`, for which the MIC99 in the assay on Bacillus subtilis came to 100 µg/mL (≈ 358 µM); in the assay with Clostridium tetani, 250 µg/mL (≈ 895 µM); in the assay on Streptococcus pneumoniae, 200 µg/mL (≈ 716 µM); with Escherichia coli, 62.5 µg/mL (≈ 224 µM); against Salmonella typhi, 100 µg/mL (≈ 358 µM); in the assay with Vibrio cholerae, 200 µg/mL (≈ 716 µM). For the same compound, the values for the MIC99 against Aspergillus fumigatus and in the assay on Candida albicans were more than 1000 µg/mL and 1000 µg/mL (≈ 3580 µM), respectively. In [1], at 250 µg/mL the inhibition was 42%.

For `Cc1ccc2nc(Oc3ccc(Cl)cc3)c(C=O)cc2c1`, the MIC99 is 500 µg/mL (≈ 1680 µM) in the assay on Bacillus subtilis; 500 µg/mL (≈ 1680 µM) against Clostridium tetani; 250 µg/mL (≈ 840 µM) in the assay with Streptococcus pneumoniae; 250 µg/mL (≈ 840 µM) in the assay on Escherichia coli; 100 µg/mL (≈ 336 µM) in the assay on Salmonella typhi; 500 µg/mL (≈ 1680 µM) against Vibrio cholerae. Besides, the figures for the MIC99 in the assay with Aspergillus fumigatus and against Candida albicans were 1000 µg/mL (≈ 3360 µM) and 500 µg/mL (≈ 1680 µM), respectively. Also, in assay [1], 250 µg/mL produced 93% inhibition. In addition, the MIC in [2] amounted to 310 µg/mL (≈ 1040 µM).

For the compound `O=Cc1cc2ccccc2nc1Oc1ccccc1`, the MIC99 was 1000 µg/mL (≈ 4010 µM) in the assay with Bacillus subtilis; 500 µg/mL (≈ 2010 µM) in the assay with Clostridium tetani; 500 µg/mL (≈ 2010 µM) in the assay with Streptococcus pneumoniae; 500 µg/mL (≈ 2010 µM) against Escherichia coli; 500 µg/mL (≈ 2010 µM) against Salmonella typhi; 500 µg/mL (≈ 2010 µM) against Vibrio cholerae. Also, the MIC99 in the assay on Aspergillus fumigatus and in the assay with Candida albicans was more than 1000 µg/mL in each case. The compound further registered an inhibition at 250 µg/mL in assay [1] of 95%. This compound also gave an MIC in assay [2] of 260 µg/mL (≈ 1040 µM).

On to `Cc1ccc(Oc2nc3ccc(C)cc3cc2C=O)cc1`, for which the MIC99 with Bacillus subtilis was 250 µg/mL (≈ 901 µM); against Clostridium tetani, 200 µg/mL (≈ 721 µM); against Streptococcus pneumoniae it was 200 µg/mL (≈ 721 µM); against Escherichia coli, 50 µg/mL (≈ 180 µM); against Salmonella typhi, 100 µg/mL (≈ 361 µM); in the assay on Vibrio cholerae it was 200 µg/mL (≈ 721 µM). The MIC99 stood at 1000 µg/mL (≈ 3610 µM) in the assay with Aspergillus fumigatus and 500 µg/mL (≈ 1800 µM) against Candida albicans. Besides, in assay [1], testing at 250 µg/mL gave an inhibition of 84%.

Take `CC1(C)S[C@@H]2[C@H](NC(=O)[C@H](N)c3ccccc3)C(=O)N2[C@H]1C(=O)O` [AMPICILLIN]: the MIC99 turned out to be 250 µg/mL (≈ 715 µM) against Bacillus subtilis; 250 µg/mL (≈ 715 µM) with Clostridium tetani; 100 µg/mL (≈ 286 µM) against Streptococcus pneumoniae; 100 µg/mL (≈ 286 µM) in the assay on Escherichia coli; 100 µg/mL (≈ 286 µM) in the assay with Salmonella typhi; 100 µg/mL (≈ 286 µM) in the assay on Vibrio cholerae.

`Cc1ccc2nc(Oc3ccccc3)c(C=O)cc2c1`: the MIC99 with Bacillus subtilis amounted to 250 µg/mL (≈ 950 µM); in the assay on Clostridium tetani, 200 µg/mL (≈ 760 µM); in the assay with Streptococcus pneumoniae it was 500 µg/mL (≈ 1900 µM); in the assay with Escherichia coli, 200 µg/mL (≈ 760 µM); in the assay on Salmonella typhi it was 200 µg/mL (≈ 760 µM); against Vibrio cholerae, 250 µg/mL (≈ 950 µM). In addition, the values for the MIC99 in the assay with Aspergillus fumigatus and against Candida albicans were 500 µg/mL (≈ 1900 µM) and 250 µg/mL (≈ 950 µM), respectively. In assay [1], this compound yielded an inhibition at 250 µg/mL of 62%.

For the compound `COc1ccc2nc(Oc3ccc(Cl)cc3)c(C=O)cc2c1`, the MIC99 turned out to be 200 µg/mL (≈ 637 µM) in the assay on Bacillus subtilis; 200 µg/mL (≈ 637 µM) in the assay on Clostridium tetani; 250 µg/mL (≈ 797 µM) in the assay on Streptococcus pneumoniae; 200 µg/mL (≈ 637 µM) with Escherichia coli; 200 µg/mL (≈ 637 µM) with Salmonella typhi; 200 µg/mL (≈ 637 µM) against Vibrio cholerae. The MIC99 amounted to 1000 µg/mL (≈ 3190 µM) against Aspergillus fumigatus and 500 µg/mL (≈ 1590 µM) with Candida albicans. Moreover, testing at 250 µg/mL in assay [1] gave an inhibition of 54%.

For the compound `O=Cc1cc2ccccc2nc1Oc1ccc(Cl)cc1`, the MIC99 is 200 µg/mL (≈ 705 µM) in the assay with Bacillus subtilis; 500 µg/mL (≈ 1760 µM) in the assay with Clostridium tetani; 62.5 µg/mL (≈ 220 µM) in the assay with Streptococcus pneumoniae; 100 µg/mL (≈ 352 µM) against Escherichia coli; 200 µg/mL (≈ 705 µM) with Salmonella typhi; 500 µg/mL (≈ 1760 µM) in the assay on Vibrio cholerae. For the same compound, the MIC99 against Aspergillus fumigatus is more than 1000 µg/mL; against Candida albicans, 250 µg/mL (≈ 881 µM). In assay [1], this compound registered an inhibition at 250 µg/mL of 64%.
